Laboratory results taken from ChEMBL document CHEMBL4354819, “Discovery of Novel Small Molecule Dual Inhibitors Targeting Toll-Like Receptors 7 and 8” (J Med Chem, 2019).
Activity calls are given as the source filed them. The rule behind the calls is not given here.

Key:
HEK293 [1] = assay: Cytotoxicity against human HEK293 cells transfected with human TLR8 assessed as reduction in cell viability at 0.5 to 20 uM incubated for 16 hrs by WST-1 assay; assay type: cell-based; conditions: hek293, 16 h
[2] = molecular target: T1, Toll-like receptor 8 (Homo sapiens) (UniProt Q9NR97); assay: Inhibition of human TLR8 expressed in HEK293 cells assessed as reduction in TNFalpha-induced NFkappaB production incubated for 16 hrs by quanti-blue SEAP assay; assay type: cell-based
T1 sequence (whole entry): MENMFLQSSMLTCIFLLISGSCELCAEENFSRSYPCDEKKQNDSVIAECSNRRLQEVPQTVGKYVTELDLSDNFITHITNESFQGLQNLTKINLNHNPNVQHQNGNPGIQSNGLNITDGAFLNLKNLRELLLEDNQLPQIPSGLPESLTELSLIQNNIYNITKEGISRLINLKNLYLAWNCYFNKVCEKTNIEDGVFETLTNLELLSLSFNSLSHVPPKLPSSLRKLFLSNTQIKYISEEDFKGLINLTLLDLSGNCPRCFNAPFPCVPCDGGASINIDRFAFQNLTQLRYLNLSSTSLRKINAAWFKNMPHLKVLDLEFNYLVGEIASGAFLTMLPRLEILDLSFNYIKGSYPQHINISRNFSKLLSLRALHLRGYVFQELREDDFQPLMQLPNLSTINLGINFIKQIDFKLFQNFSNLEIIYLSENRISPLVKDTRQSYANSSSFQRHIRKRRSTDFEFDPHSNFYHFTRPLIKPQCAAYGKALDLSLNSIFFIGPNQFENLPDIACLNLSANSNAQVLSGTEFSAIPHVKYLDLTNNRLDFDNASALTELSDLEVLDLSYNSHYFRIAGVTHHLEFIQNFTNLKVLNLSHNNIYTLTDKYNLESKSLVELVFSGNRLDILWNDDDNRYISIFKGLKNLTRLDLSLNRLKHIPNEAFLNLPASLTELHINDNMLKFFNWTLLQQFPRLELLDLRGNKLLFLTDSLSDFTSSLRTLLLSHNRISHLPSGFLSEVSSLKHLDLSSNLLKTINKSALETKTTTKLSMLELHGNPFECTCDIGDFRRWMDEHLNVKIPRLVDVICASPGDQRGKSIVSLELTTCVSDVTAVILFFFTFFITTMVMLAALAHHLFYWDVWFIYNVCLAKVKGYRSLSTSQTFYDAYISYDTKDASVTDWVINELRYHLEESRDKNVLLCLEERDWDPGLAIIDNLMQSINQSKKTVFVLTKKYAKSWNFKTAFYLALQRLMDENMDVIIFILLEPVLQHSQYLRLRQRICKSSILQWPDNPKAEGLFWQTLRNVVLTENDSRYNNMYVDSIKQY
Summary of the method: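 HEK 293 hTLR8 SEAP reporter cells were stimulated with recombinant hTNF-α and incubated with compound for 16 h. SEAP absorbance was read at 620 nm and compared with 50% DMSO-treated and untreated wells.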

Toll-like receptor 8 = molecular target: T2, Toll-like receptor 8 (Homo sapiens, UniProt Q9NR97); assay: Inhibition of human TLR8 expressed in HEK293 cells assessed as reduction in R848-induced NFkappaB production incubated for 16 hrs by quanti-blue SEAP assay; assay type: cell-based
T2 sequence (Q9NR97 whole entry): T1 sequence (whole entry)
Summary of the method: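 HEK 293-Blue cells stably expressing hTLR7 or hTLR8 with an inducible SEAP reporter were incubated 16 h with compound under 1 µg/mL R848 stimulation. SEAP was read at 620 nm. Data were normalized to the R848 control, and IC50 was taken from concentration-response curves. […] Mean ± s.d., n = 3 independent experiments.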

HEK293 [3] = assay: Cytotoxicity against human HEK293 cells transfected with human TLR7 assessed as reduction in cell viability at 100 uM incubated for 16 hrs by WST-1 assay; assay type: cell-based; conditions: hek293, 16 h
THP-1 = assay: Inhibition of IFN mediated immune response in human THP1 cells assessed as inhibition of G3-YSD-induced cGAS signalling pathway at 0.5 to 5 uM incubated for 16 hrs by luciferase assay; assay type: functional, cell-based
Summary of the method: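 THP1-Dual monocytes carrying Lucia luciferase and SEAP reporters were stimulated with 3p-hpRNA (RIG-I agonist) or Y-form dsDNA G3-YSD (cGAS agonist), with or without compound. Secreted Lucia luciferase luminescence was measured as the type I IFN read-out. Mean ± s.d., n = 3 independent experiments.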

RAW264.7 = assay: Cytotoxicity against mouse RAW264.7 cells transfected with human TLR7/8 assessed as reduction in cell viability at 0.5 to 20 uM incubated for 16 hrs by WST-1 assay; assay type: cell-based; conditions: raw264.7, 16 h
HEK293 [4] = assay: Cytotoxicity against human HEK293 cells transfected with human TLR8 assessed as reduction in cell viability at 100 uM incubated for 16 hrs by WST-1 assay; assay type: cell-based; conditions: hek293, 16 h
HEK293 [5] = assay: Cytotoxicity against human HEK293 cells transfected with human TLR7 assessed as reduction in cell viability at 0.5 to 20 uM incubated for 16 hrs by WST-1 assay; assay type: cell-based; conditions: hek293, 16 h

inhibition [2]	IC50 (Toll-like receptor 8)	Compound	Activity (HEK293 [1])	Activity (HEK293 [3])	inhibition (THP-1)	Activity (RAW264.7)	Activity (HEK293 [4])	Activity (HEK293 [5])
Active	300 nM	O=[N+]([O-])c1c(I)cccc1Oc1ccc(-c2nnco2)cc1	Non-Toxic	Toxic	inactive	Non-Toxic	Toxic	Non-Toxic
Active	2870 nM	O=C(Nc1ccc(Oc2cncc(C(F)(F)F)c2)cc1)c1c(F)cccc1Cl	Non-Toxic	Toxic	inactive	Non-Toxic	Toxic	Non-Toxic
Active	1040 nM	O=C(Nc1ccc(Oc2cc(C(F)(F)F)cc(C(F)(F)F)c2)cc1)c1c(F)cccc1I	Non-Toxic	Toxic	inactive	Non-Toxic	Toxic	Non-Toxic
–	1640 nM	O=C(Nc1ccc(Oc2cc(C(F)(F)F)cc(C(F)(F)F)c2)cc1)c1c(F)cccc1Cl	–	–	–	–	–	–
